Data on 8 compounds can be found in ChEMBL document CHEMBL5325428 (Eur J Med Chem, 2023).

One data set addresses Prothrombin (Homo sapiens, UniProt P00734). In words: Inhibition of human thrombin. The class given is toxicity. Summed up: (§1)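 Commercial purified human proteases were assayed following the manufacturers' procedures. IC50 values are mean ± SD.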
Data set [1] is described as follows: Cytotoxicity against human HEK293T cells assessed as reduction in cell viability incubated for 72 hrs by CytoTox 96 nonradioactive assay. It is filed as toxicity, cell-based, HEK-293T.
A further data set addresses T1, Neutrophil elastase (Homo sapiens, UniProt P08246).
T1 sequence (P08246 whole entry): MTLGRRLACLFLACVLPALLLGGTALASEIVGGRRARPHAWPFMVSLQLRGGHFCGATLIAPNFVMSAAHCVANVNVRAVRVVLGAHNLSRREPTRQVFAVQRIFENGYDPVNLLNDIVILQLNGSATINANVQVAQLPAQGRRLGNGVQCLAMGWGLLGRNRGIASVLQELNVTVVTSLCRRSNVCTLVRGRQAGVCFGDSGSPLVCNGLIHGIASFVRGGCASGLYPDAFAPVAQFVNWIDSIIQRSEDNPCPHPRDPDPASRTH
In words: Inhibition of human neutrophil elastase. It is filed as toxicity. Put shortly:
as §1

In data set [2] the target is Replicase polyprotein 1ab (Severe acute respiratory syndrome coronavirus 2, UniProt P0DTD1). Description: Inhibition of N-terminal His6-tagged full length SARS-CoV-2 3CLpro using FAM-SAVLQ as substrate preincubated with enzyme for 1 hr followed by susbtrate addition and measured after 1 hr by FRET assay.
Data set [3] concerns Feline infectious peritonitis virus. In words: Antiviral activity against FIPV 1146 infected in CRFK cells assessed as inhibition of viral replication incubated for upto 168 hrs by TCID50 method. It is filed as functional, organism-based. Particulars: Alphacoronavirus 1, 1146, CRFK. Put shortly:
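Crandell-Rees feline kidney cells infected with FIPV-1146; test compounds added to the medium at various concentrations. EC50 was fitted from the dose-dependent inhibition curve with a variable slope. Values are mean ± SD.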

Another data set deals with Cathepsin D (Homo sapiens, UniProt P07339). In words: Inhibition of human Cathepsin D. The class given is toxicity. Put shortly:
as §1

In a further data set the target is chymotrypsin (Homo sapiens, UniProt P17538+P40313+Q6GPI1+Q99895). In words: Inhibition of human chymotrypsin. It is filed as toxicity. Put shortly: as §1
The next data set concerns the target Procathepsin L (Homo sapiens, UniProt P07711). Description: Inhibition of human Cathepsin L. The class given is toxicity. Put shortly:
as §1

The target of a further data set is Cathepsin B (Homo sapiens, UniProt P07858). In words: Inhibition of human Cathepsin B. The class given is toxicity. Summed up:
as §1

For another data set, the target named is T2, Cathepsin G (Homo sapiens, UniProt P08311).
T2 sequence (P08311 whole entry): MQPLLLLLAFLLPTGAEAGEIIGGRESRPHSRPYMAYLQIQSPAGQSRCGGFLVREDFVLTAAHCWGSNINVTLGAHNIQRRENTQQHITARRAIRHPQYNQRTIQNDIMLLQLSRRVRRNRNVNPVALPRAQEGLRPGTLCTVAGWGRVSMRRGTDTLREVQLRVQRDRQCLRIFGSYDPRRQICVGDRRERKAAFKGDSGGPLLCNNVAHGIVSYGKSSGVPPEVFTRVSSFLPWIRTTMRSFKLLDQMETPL
In words: Inhibition of human Cathepsin G. The class given is toxicity. Put shortly: as §1

In another data set the test system is SARS-CoV-2. In words: Antiviral activity against SARS-CoV-2 Wuhan-HU-1 infected in HEK293T cells assessed as inhibition of viral replication incubated for 30 hrs by luciferase reporter gene assay. It is filed as functional, organism-based. The settings on record: Severe acute respiratory syndrome coronavirus 2, Wuhan-HU-1, HEK-293T. Put shortly: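 This is a non-infectious Wuhan-Hu-1 replicon system, not infectious virus. Replicon RNA was electroporated into 293T cells, which were then incubated for 30 h with compound at 2, 0.5, 0.1 and 0.02 µM or with 0.1% DMSO. Read-out was luciferase activity. Values are mean ± SD.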
On the technique in general: A reporter such as luciferase makes a cellular process visible.

The nature of data set [4]: Safety index, ratio of CC50 for cytotoxicity against human HEK293T cells to EC50 for antiviral activity against SARS-CoV-2 Wuhan-HU-1 infected in HEK293T cells. It is filed as toxicity, cell-based. The settings on record: read-out: Ratio CC50/EC50. Put shortly: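 In vitro safety index was calculated as the 293T CC50 divided by the SARS-CoV-2 replicon EC50.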
A short description of data set [5]: Inhibition of MERS-CoV 3CLpro using FAM-SAVLQ as substrate preincubated with enzyme for 1 hr followed by susbtrate addition and measured after 1 hr by FRET assay. More on the design: species or system Middle East respiratory syndrome-related coronavirus.

Sequence of Procathepsin L (P07711 whole entry): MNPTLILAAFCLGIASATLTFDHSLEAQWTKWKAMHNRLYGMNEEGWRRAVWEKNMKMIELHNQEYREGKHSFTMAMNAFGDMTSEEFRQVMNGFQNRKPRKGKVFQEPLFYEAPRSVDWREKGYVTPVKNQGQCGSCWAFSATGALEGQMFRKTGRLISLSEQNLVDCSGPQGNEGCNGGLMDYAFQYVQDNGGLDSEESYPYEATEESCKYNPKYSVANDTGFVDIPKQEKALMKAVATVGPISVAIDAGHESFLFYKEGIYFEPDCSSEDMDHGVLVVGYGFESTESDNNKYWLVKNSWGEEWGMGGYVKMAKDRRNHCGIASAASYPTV
Sequence of Cathepsin D (P07339 65-162 limits assumed): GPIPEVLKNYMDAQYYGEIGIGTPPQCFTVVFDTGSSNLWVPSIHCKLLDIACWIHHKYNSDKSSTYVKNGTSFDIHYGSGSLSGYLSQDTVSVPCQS
Sequence of Cathepsin D (P07339 169-412 limits assumed): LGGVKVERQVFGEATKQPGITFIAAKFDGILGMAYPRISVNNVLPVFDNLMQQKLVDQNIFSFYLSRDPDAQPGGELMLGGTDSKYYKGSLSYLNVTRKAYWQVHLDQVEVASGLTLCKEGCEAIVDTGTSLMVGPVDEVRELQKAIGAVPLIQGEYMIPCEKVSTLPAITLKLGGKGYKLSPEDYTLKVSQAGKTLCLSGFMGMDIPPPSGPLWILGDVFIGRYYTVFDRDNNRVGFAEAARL

The term IC50 denotes the concentration needed to halve the response being measured. Lower therefore signals greater potency. Broadly, the CC50 is the concentration giving 50% cytotoxicity. Usually EC50 stands for the concentration needed to bring the measured effect to its halfway point. Regarding `CC(C)C[C@H](NC(=O)OCC(C)(C)Oc1ccc(F)cc1)C(=O)N[C@H](C=O)C[C@@H]1CCNC1=O`, the IC50 on Prothrombin was over 50000 nM; on Neutrophil elastase, over 50000 nM; in data set [2], 220 nM; at Cathepsin D, over 50000 nM; against chymotrypsin, over 50000 nM; against Procathepsin L it was 30 nM. Also, the IC50 is 1900 nM at Cathepsin B and over 50000 nM against Cathepsin G. Besides, the CC50 at 72 h in [1] is over 50000 nM. The EC50 in [3] came out at 70 nM.
For the compound `[2H]C([2H])(OC(=O)N[C@@H](CC(C)C)C(=O)N[C@H](C=O)C[C@@H]1CCNC1=O)C(C)(C)Oc1ccc(Cl)cc1`, the EC50 came out at 15 nM in the data set with SARS-CoV-2 and 100 nM in [3]. Besides, the IC50 against Prothrombin is over 50000 nM; against Neutrophil elastase, over 50000 nM; in data set [2], 170 nM; at Cathepsin D, over 50000 nM; against chymotrypsin, over 50000 nM; on Procathepsin L, 40 nM. Further, the figures for the IC50 against Cathepsin B and at Cathepsin G were 800 nM and over 50000 nM, respectively. In addition, in data set [1], the CC50 at 72 h is over 50000 nM. For the same compound, the selectivity ratio in data set [4] was determined as 3330.
As to `CC(C)C[C@H](NC(=O)OCC(C)(C)Sc1cccc(Cl)c1)C(=O)N[C@H](C=O)C[C@@H]1CCNC1=O`, the EC50 came to 10 nM in the data set with SARS-CoV-2 and 190 nM in data set [3]. In addition, the IC50 against Prothrombin is over 50000 nM; at Neutrophil elastase, over 50000 nM; in data set [2], 150 nM; against Cathepsin D, over 50000 nM; in data set [5] it was 110 nM; against chymotrypsin it was over 50000 nM. Besides, the IC50 was 30 nM at Procathepsin L, 1400 nM on Cathepsin B and over 50000 nM against Cathepsin G. Besides, the CC50 at 72 h in [1] is over 50000 nM. Also, the selectivity ratio in data set [4] turned out to be 3330.
With `CC(C)C[C@H](NC(=O)OCC(C)(C)Sc1ccccc1)C(=O)N[C@H](C#N)C[C@@H]1CCNC1=O`, the concentration for a half-maximal effect (EC50) in the data set on SARS-CoV-2 is 60 nM; in data set [3], 1320 nM. The IC50 is over 50000 nM at Prothrombin; over 50000 nM on Neutrophil elastase; 490 nM in data set [2]; over 50000 nM at Cathepsin D; 410 nM in [5]; over 50000 nM against chymotrypsin. The IC50 is 30 nM against Procathepsin L, 2600 nM on Cathepsin B and over 50000 nM on Cathepsin G. Further, the CC50 at 72 h in [1] is over 50000 nM.
Consider `CC(C)C[C@H](NC(=O)OCC(C)(C)Oc1cccc(Cl)c1)C(=O)N[C@H](C=O)C[C@@H]1CCNC1=O`, for which the EC50 is 13 nM in the data set on SARS-CoV-2 and 60 nM in data set [3]. For the same compound, the IC50 at Prothrombin is over 50000 nM; against Neutrophil elastase, over 50000 nM; in data set [2], 190 nM; against Cathepsin D it was over 50000 nM; against chymotrypsin, over 50000 nM; against Procathepsin L it was 20 nM. Further, the IC50 was 900 nM against Cathepsin B and over 50000 nM on Cathepsin G. Besides, the CC50 at 72 h in [1] was over 50000 nM. Also, in data set [4], the selectivity ratio was found to be 3330.
For `CC(C)C[C@H](NC(=O)OCC(C)(C)Sc1ccccc1)C(=O)N[C@H](C=O)C[C@@H]1CCNC1=O`, the EC50 stood at 12 nM in the data set with SARS-CoV-2 and 80 nM in [3]. The 50% inhibitory concentration (IC50) on Prothrombin was over 50000 nM; at Neutrophil elastase, over 50000 nM; in data set [2], 70 nM; at Cathepsin D, over 50000 nM; in data set [5] it was 80 nM; on chymotrypsin, over 50000 nM. Also, the values for the IC50 against Procathepsin L, at Cathepsin B and against Cathepsin G were 30 nM, 1900 nM and over 50000 nM, respectively. In addition, in data set [1], the CC50 at 72 h is over 50000 nM. Also, the selectivity ratio in data set [4] is 3330.
For the compound `[2H]C([2H])(OC(=O)N[C@@H](CC(C)C)C(=O)N[C@H](C=O)C[C@@H]1CCNC1=O)C(C)(C)Sc1ccccc1`, the EC50 in the data set on SARS-CoV-2 was found to be 11 nM; in data set [3], 100 nM. The IC50 was over 50000 nM on Prothrombin; over 50000 nM at Neutrophil elastase; 200 nM in data set [2]; over 50000 nM on Cathepsin D; 60 nM in [5]; over 50000 nM at chymotrypsin. The IC50 was 30 nM against Procathepsin L, 2000 nM on Cathepsin B and over 50000 nM on Cathepsin G. For the same compound, the CC50 at 72 h in [1] was over 50000 nM. The selectivity ratio in data set [4] was found to be 3330.
On to `CC(C)C[C@H](NC(=O)OCC(C)(C)Sc1ccccc1)C(=O)N[C@@H](C[C@@H]1CCNC1=O)C(=O)C(=O)NC1CC1`, for which the EC50 came to 50 nM in the data set on SARS-CoV-2 and 710 nM in [3]. Also, the IC50 was over 50000 nM against Prothrombin; over 50000 nM on Neutrophil elastase; 210 nM in data set [2]; over 50000 nM at Cathepsin D; over 50000 nM against chymotrypsin; 40 nM against Procathepsin L. In addition, the IC50 is 2000 nM at Cathepsin B and over 50000 nM against Cathepsin G. The CC50 at 72 h in [1] was over 50000 nM.
